# Square brackets hold non-standard residues; d marks the D form. Peptide text beside a SMILES is read from it. * marks the point of attachment. Acetyl(thymin-1-yl) = Cc1cn(CC(=O)*)c(=O)[nH]c1=O; NBD = O=[N+]([O-])c1ccc(*)c2nonc12
# Legend:
# T98G cells [1] = assay: Cellular uptake and distribution by fluorescence imaging; assay type: cell-based
# Procedure, shortened: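 T98G cells incubated with the test peptide at 100 or 200 μM and imaged by confocal fluorescence microscopy after 2 h. Counterstains used: Hoechst 33342 for nuclei, fibrillarin immunofluorescence for nucleoli, and ER Tracker. Localisation to lysosomes was also assessed.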
# [2] = test system: phospho-Ser139-H2AX (γH2AX); assay: Immunofluorescence of γH2AX; assay type: cell-based; conditions: T98G cells, 200 μM, 2 h
# [3] = test system: RNA extracted from T98G cells; assay: Interaction with total RNA extracted from T98G cells in PBS buffer
# [4] = CD spectra, secondary structure inferred by DichroWeb; assay type: physicochemical; conditions: 200 μM
# MES-SA/Dx5 = assay: Nucleolus targeting in MES-SA/Dx5 cells; assay type: cell-based
# [5] = assay type: cell-based
# T98G cells [6] = conditions: 50 uM; cited from earlier work
# HeLa = assay: Nucleolus targeting in HeLa cells; assay type: cell-based
# Saos-2 = assay: Nucleolus targeting in Saos-2 cells; assay type: cell-based
smiles,measurement,setting,value
Cc1cn(CC(=O)N[C@H](Cc2ccccc2)C(=O)N[C@H](Cc2ccccc2)C(=O)N[C@H](CCCCN)C(=O)N[C@H](CCCCN)C(=O)N[C@H](Cc2ccccc2)C(=O)N[C@H](CCCCN)C(=O)N[C@H](CC(C)C)C(=O)N[C@H](CCCCN)C(=O)N[C@H](CC(C)C)C(=O)N[C@H](CCCCNc2ccc([N+](=O)[O-])c3nonc23)C(=O)O)c(=O)[nH]c1=O [D-1] ({Acetyl(thymin-1-yl)}-[dF][dF][dK][dK][dF][dK][dL][dK][dL][dK](NBD)-OH; N-terminus and C-terminus assumed),Cell entry,"T98G cells [1]; 100 μM, fluorescence imaging",hardly enters the cells
same,Cellular distribution,"T98G cells [1]; 200 μM, 2 h, fluorescence imaging",bright fluorescent puncta in cell nucleus
same,Lysosomal localisation,"T98G cells [1]; 200 μM, fluorescence imaging",only slightly localized in the lysosome
same,Cellular uptake at 4 °C,"T98G cells [1]; 4 °C, 1 h",hardly exhibit any fluorescence
same,γH2AX foci formation (DNA damage),[2],leads to γH2AX foci formation
same,Interaction with RNA,[3],form precipitates that resist ribonuclease
same,unordered structures content,[4],28%
same,α-helix content,[4],36%
same,β-sheet content,[4],13%
same,β-turns content,[4],23%
same,Nucleolus targeting,MES-SA/Dx5,able to target nucleoli
same,IC50,[5],86.2 µM
same,Effect on cells at low concentration,T98G cells [6],innocuous to the cells
same,Nucleolus targeting,HeLa,able to target nucleoli
same,Nucleolus targeting,Saos-2,able to target nucleoli

# Source: article PMC6800822 (Bioconjugate chemistry, 2019)
